The values that follow come from ChEMBL document CHEMBL3352517, “Anti-inflammatory ursane- and oleanane-type triterpenoids from Vitex negundo var. cannabifolia” (J Nat Prod, 2014).

Series [1] relates to RAW264.7. Briefly: (§1) Cytotoxicity against mouse RAW264.7 cells assessed as cell viability at 40 uM by MTT assay. The conditions noted are these: raw264.7, 40 µM. The class given is cell-based. (In general: Formazan colour is commonly taken as a measure of viable cells.)
Series [2] relates to RAW264.7. The series is described as follows: Anti-inflammatory activity in mouse RAW264.7 cells assessed as inhibition of lipopolysaccharide-induced nitric oxide production at 80 uM incubated for 24 hrs by Griess reagent based assay. The format is functional. The conditions noted are these: RAW264.7, 24 h. In general terms: Nitrite, measured by Griess reagent, commonly stands in for NO production.

Series [3] has as its system RAW264.7. Briefly: Anti-inflammatory activity in mouse RAW264.7 cells assessed as inhibition of lipopolysaccharide-induced nitric oxide production incubated for 24 hrs by Griess reagent based assay. The format is functional, cell-based. The conditions noted are these: RAW264.7, 24 h. A digest of the protocol:
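LPS-stimulated RAW 264.7 macrophages; NO production read by Griess assay; inhibition expressed as IC50 (μM).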

The nature of series [4]: as §1. The class given is cell-based. The conditions noted are these: RAW264.7 cells, read-out: Activity.

The inhibition is the relative decrease from the control value, in per cent. A word on the IC50: it is the concentration that gives 50% inhibition.

For the compound `C[C@@H]1[C@@H]2C[C@@]3(CC[C@]4(C)[C@@H]5[C@@H]3[C@]1(C)O[C@]5(O)C[C@@H]1[C@@]3(C)C[C@@H](O)[C@@H](O)C(C)(C)[C@@H]3CC[C@]14C)C(=O)O2`, the Activity result in the series with RAW264.7 [1] is given as “Non-toxic”. Further, the inhibition at 80 µM in the series on RAW264.7 [2] is under 50%.

Regarding `CC1(C)[C@@H]2C[C@@]3(CC[C@]4(C)[C@@H]5[C@@H]3[C@@H]1O[C@]5(O)C[C@@H]1[C@@]3(C)C[C@@H](O)[C@@H](O)C(C)(C)[C@@H]3CC[C@]14C)C(=O)O2`, in the series on RAW264.7 [1], the Activity entry is “Non-toxic”. Moreover, in the series with RAW264.7 [2], the inhibition at 80 µM was under 50%.

As to `C[C@H]1[C@H](C)CC[C@@]23CC[C@]4(C)[C@](OC2=O)([C@H](O)C[C@@H]2[C@@]5(C)C[C@@H](O)[C@@H](O)C(C)(C)[C@@H]5CC[C@]24C)[C@H]13`, the Activity result in the series with RAW264.7 [1] was “Non-toxic”. In addition, in the series on RAW264.7 [3], the IC50 stood at 34 µM.

Consider `C[C@H]1[C@H](C)CC[C@@]23CC[C@@]4(C)[C@]5(C)CC[C@H]6C(C)(C)[C@H](O)[C@H](O)C[C@]6(C)[C@H]5CC(=O)[C@]4(OC2=O)[C@H]13`, for which the Activity result in the series with RAW264.7 [1] is “Non-toxic”. In addition, the inhibition at 80 µM in the series with RAW264.7 [2] is under 50%.

`CC1(C)CC[C@@]23CC[C@@]4(C)[C@]5(C)CC[C@H]6C(C)(C)[C@H](O)[C@H](O)C[C@]6(C)[C@H]5CC(=O)[C@]4(OC2=O)[C@@H]3C1`: the viability at 40 µM in series [4] was under 70%.

For `CC1(C)[C@H](O)[C@H](O)C[C@]2(C)[C@H]3CC=C4[C@@H]5C[C@](C)(CO)CC[C@]5(C(=O)O)CC[C@@]4(C)[C@]3(C)CC[C@@H]12`, the Activity entry in the series on RAW264.7 [1] was “Non-toxic”. Also, in the series with RAW264.7 [2], the inhibition at 80 µM was under 50%.

Consider `C=C1CC[C@]2(C(=O)O)CC[C@]3(C)C(=CC[C@@H]4[C@@]5(C)C[C@@H](O)[C@@H](O)C(C)(C)[C@@H]5CC[C@]43C)[C@@H]2[C@H]1C`, for which the Activity entry with RAW264.7 [1] is listed as “Non-toxic”. For the same compound, in the series on RAW264.7 [3], the IC50 was determined as 26.1 µM.

Regarding `CC1(C)CC[C@]2(C(=O)O)CC[C@]3(C)C(=CC[C@@H]4[C@@]5(C)C[C@@H](O)[C@@H](O)[C@](C)(CO)[C@@H]5CC[C@]43C)[C@@H]2C1`, the Activity result in the series on RAW264.7 [1] is recorded as “Non-toxic”. For the same compound, the IC50 in the series with RAW264.7 [3] was found to be 40.5 µM.

Regarding `CC1(C)CC[C@]2(C(=O)O)CC[C@]3(C)C(=CC[C@@H]4[C@@]5(C)C[C@@H](O)[C@@H](O)C(C)(C)[C@@H]5CC[C@]43C)[C@@H]2C1`, the Activity result with RAW264.7 [1] is “Non-toxic”. In addition, the IC50 in the series on RAW264.7 [3] is 27.7 µM.

Turning to `C[C@H]1[C@H](C)CC[C@]2(C(=O)O)CC[C@]3(C)C(=CC[C@@H]4[C@@]5(C)C[C@@H](O)[C@H](O)C(C)(C)[C@@H]5CC[C@]43C)[C@H]12` [COROSOLIC ACID], in series [4], the viability at 40 µM was under 70%.

For the compound `C[C@@H]1CC[C@]2(C(=O)O)CC[C@]3(C)C(=CC[C@@H]4[C@@]5(C)C[C@@H](O)[C@@H](O)C(C)(C)[C@@H]5CC[C@]43C)[C@@H]2[C@]1(C)O` [EUSCAPHIC ACID], the Activity entry in the series with RAW264.7 [1] was “Non-toxic”. Also, the inhibition at 80 µM with RAW264.7 [2] was under 50%.

As for `C[C@H]1[C@H](C)CC[C@]2(C(=O)O)CC[C@]3(C)C(=CC[C@@H]4[C@@]5(C)C[C@@H](O)[C@@H](O)C(C)(C)[C@@H]5CC[C@]43C)[C@H]12` [PYGENIC ACID A], the viability at 40 µM in series [4] is under 70%.

In the case of `O=c1c(O)c(-c2ccc(O)c(O)c2)oc2cc(O)cc(O)c12` [QUERCETIN], the IC50 with RAW264.7 [3] was determined as 16.6 µM.

As to `C[C@@H]1CC[C@]2(C(=O)O)CC[C@]3(C)C(=CC[C@@H]4[C@@]5(C)C[C@@H](O)[C@H](O)C(C)(C)[C@@H]5CC[C@]43C)[C@@H]2[C@]1(C)O` [TOMENTIC ACID], the Activity entry with RAW264.7 [1] is listed as “Non-toxic”. Besides, in the series with RAW264.7 [3], the IC50 came out at 24.9 µM.

As for `C[C@H]1[C@H](C)CC[C@]2(C(=O)O)CC[C@]3(C)C(=CC[C@@H]4[C@@]5(C)CC[C@H](O)C(C)(C)[C@@H]5CC[C@]43C)[C@H]12` [URSOLIC ACID], the viability at 40 µM in series [4] was under 70%.
